This is an account of results in PubChem BioAssay AID652279 (Broad Institute, 2013).

The structures appear in SMILES notation.

The test system of this test is T. cruzi CAI/72 in J774 macrophages, trypomastigote emergence, microscopy. The test is described as follows: T. cruzi parasite clearance versus stasis, late-stage follow-up, mechanism study, imaging, CAI/72 strain, J774 macrophages, dry powder (AID 652279). The settings on record: active compounds read high. The method in brief:
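System: Irradiated (9000 rad) J774 macrophages infected with T. cruzi CAI/72 | Detection: Daily microscopic scoring of trypomastigote appearance | Incubation: 1-week or 3-week dosing, then 31-day or 17-day drug-free follow-up | Doses: Compound renewed every 3 days from 24 h post-infection | Buffer or medium: RPMI-1640 supplemented with 5% fetal calf serum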
For the molecule `CN(C)CC#Cc1cccc(-c2nc(C(=O)NCc3ccc4c(c3)OCO4)cc3c2[C@@H](CCO)N(S(=O)C(C)(C)C)C3)c1` (stereo partly specified), the slope of emergence day vs concentration was 4.35.

Turning to `CC(C)N1C[C@H](CN(C)Cc2ccc(Cl)cc2)Oc2c(NC(=O)c3ccncc3)cccc2C1=O`, the slope of emergence day vs concentration is 2.02. As for `CC(C)N1C[C@@H](CN(C)Cc2ccc(Cl)c(Cl)c2)Oc2c(NC(=O)c3ccncc3)cccc2C1=O`, the slope of emergence day vs concentration was 6.07. Regarding `CN(C)C(=O)c1cccc(-c2ccc([C@H]3[C@H](CO)N4CCCCN(C(=O)C5CCC5)C[C@@H]34)cc2)c1`, the slope of emergence day vs concentration is 1.4. The figure for `CC(C)N1C[C@@H](CN(C)CCc2ccc(Cl)c(Cl)c2)Oc2c(NC(=O)c3ccncc3)cccc2C1=O` is 6.4; for `CC(C)N1C[C@@H](CN(C)Cc2ccc(Cl)cc2)Oc2c(NC(=O)c3ccncc3)cc(F)cc2C1=O` it is 2.15; for `CN(C)CC#Cc1cccc(-c2nc(C(=O)N[C@@H]3CCN(Cc4ccccc4)C3)cc3c2[C@@H](CCO)N(S(=O)C(C)(C)C)C3)c1` (stereo partly specified) it is 2.02. The figure for `CC(C)N1C[C@@H](CN(C)Cc2ccc(Oc3ccccc3)cc2)Oc2c(NC(=O)c3ccncc3)cccc2C1=O` is 5.84; for `CC(C)N1C[C@@H](CN(C)CCc2ccc(Cl)cc2)Oc2c(NC(=O)c3ccncc3)cccc2C1=O` it is 6.07. For the molecule `CC(C)N1C[C@@H](CN(C)Cc2ccc(Cl)cc2)Oc2c(NC(=O)c3ccncc3)cccc2C1=O`, the slope of emergence day vs concentration was 2.21. The figure for `CC(C)N1C[C@@H](CN(C)Cc2ccc(Cl)cc2)Oc2c(C(=O)Nc3ccncc3)cccc2C1=O` is 4.59.
